Experimental findings from ChEMBL document CHEMBL1124012, “Synthesis of sulfur-containing analogues of bestatin. Inhibition of aminopeptidases by alpha-thiolbestatin analogues” (J Med Chem, 1988) are described below.

One may read the Ki as a dissociation constant, usually derived from enzyme kinetics or from competition with a known ligand.

Molecules are shown by their SMILES.

The target of assay [1] is Cytosol aminopeptidase (Homo sapiens, UniProt P28838). As to the kind of experiment: Inhibitory activity against Leucine aminopeptidase. Also on record: species or system Streptomyces olivoreticuli. The method, boiled down:
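Cytosolic leucine aminopeptidase, converted to Zn/Mg form by 4 h at 37 °C in 10 mM HEPES pH 8.0 with 5 mM MgSO4 and 1 M KCl. Assayed at 25 °C in 0.1 M Tris pH 8.5 with 5 mM MgCl2, enzyme 5 nM (1 nM for very tight binders).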

Assay [2] concerns the target T1, Aminopeptidase B (Rattus norvegicus, UniProt O09175).
T1 sequence (O09175 whole entry): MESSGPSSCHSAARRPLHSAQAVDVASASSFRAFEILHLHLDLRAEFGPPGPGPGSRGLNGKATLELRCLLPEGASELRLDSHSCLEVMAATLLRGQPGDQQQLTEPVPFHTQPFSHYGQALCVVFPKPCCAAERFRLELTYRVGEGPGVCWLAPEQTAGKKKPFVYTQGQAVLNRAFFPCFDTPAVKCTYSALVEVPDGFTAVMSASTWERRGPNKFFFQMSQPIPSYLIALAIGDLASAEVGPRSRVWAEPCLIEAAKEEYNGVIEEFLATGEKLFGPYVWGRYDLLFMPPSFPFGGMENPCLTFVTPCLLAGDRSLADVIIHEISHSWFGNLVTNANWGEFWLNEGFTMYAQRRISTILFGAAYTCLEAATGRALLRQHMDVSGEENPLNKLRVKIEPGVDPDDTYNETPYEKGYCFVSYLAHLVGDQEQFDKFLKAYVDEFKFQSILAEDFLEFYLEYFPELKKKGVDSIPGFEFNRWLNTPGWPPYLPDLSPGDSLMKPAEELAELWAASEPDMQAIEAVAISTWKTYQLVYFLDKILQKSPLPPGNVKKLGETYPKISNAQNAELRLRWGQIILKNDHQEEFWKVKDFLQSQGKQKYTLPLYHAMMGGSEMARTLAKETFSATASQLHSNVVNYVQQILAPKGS
As to the kind of experiment: Inhibitory activity against aminopeptidase B. A digest of the protocol:
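Aminopeptidase B at an estimated 4.6 nM, diluted 10-fold for tight binders, in 0.1 M PIPES pH 7.0 with 0.2 M NaCl and 1 mM DTT, 25 °C. Substrate was L-arginine p-nitroanilide, used near Km, with hydrolysis read at 405 nm. Where slow binding appeared, enzyme and inhibitor were preincubated 10–20 min before substrate was added.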

For assay [3], the target named is T2, Aminopeptidase N (Sus scrofa, UniProt P15145).
T2 sequence (P15145 whole entry): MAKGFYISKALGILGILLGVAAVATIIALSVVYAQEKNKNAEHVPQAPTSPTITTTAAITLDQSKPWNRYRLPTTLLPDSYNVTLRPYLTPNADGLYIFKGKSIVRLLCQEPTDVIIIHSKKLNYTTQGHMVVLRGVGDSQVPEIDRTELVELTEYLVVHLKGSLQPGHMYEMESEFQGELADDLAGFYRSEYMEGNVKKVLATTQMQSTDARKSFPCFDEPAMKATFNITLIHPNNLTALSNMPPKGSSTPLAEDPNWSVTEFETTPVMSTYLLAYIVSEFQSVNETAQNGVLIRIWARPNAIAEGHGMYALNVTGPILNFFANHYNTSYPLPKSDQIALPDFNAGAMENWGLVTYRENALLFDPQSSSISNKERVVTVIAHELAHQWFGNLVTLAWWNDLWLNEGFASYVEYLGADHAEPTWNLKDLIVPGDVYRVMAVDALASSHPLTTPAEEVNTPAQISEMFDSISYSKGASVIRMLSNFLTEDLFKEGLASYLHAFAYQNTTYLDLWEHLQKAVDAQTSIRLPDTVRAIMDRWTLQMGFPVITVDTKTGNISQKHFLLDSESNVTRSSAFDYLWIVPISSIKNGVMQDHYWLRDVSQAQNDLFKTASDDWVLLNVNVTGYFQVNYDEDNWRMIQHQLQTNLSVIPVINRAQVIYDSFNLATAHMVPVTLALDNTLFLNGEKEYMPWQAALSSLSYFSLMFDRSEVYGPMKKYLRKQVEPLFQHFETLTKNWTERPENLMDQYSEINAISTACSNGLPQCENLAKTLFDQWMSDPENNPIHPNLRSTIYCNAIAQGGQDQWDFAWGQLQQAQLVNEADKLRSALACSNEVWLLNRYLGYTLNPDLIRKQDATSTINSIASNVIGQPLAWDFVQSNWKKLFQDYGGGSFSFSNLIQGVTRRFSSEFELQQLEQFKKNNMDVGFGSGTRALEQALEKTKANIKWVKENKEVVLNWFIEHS
As to the kind of experiment: Inhibitory activity against Aminopeptidase M.

Chain of Cytosol aminopeptidase (P28838 whole entry): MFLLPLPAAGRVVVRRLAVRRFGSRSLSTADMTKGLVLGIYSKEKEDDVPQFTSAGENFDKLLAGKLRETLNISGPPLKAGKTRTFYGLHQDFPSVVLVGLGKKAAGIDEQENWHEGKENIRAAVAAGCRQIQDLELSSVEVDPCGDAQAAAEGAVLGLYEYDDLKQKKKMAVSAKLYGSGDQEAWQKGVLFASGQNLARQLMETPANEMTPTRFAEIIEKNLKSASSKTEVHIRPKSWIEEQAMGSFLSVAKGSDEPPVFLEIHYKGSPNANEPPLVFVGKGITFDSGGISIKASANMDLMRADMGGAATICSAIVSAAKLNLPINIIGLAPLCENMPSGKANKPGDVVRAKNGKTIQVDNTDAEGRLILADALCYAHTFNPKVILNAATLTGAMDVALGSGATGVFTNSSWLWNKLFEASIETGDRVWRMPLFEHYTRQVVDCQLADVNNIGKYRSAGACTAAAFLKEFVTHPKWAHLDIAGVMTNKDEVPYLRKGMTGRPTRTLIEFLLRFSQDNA

As for `CC(C)C[C@H](NC(=O)[C@@H](S)[C@H](N)Cc1ccccc1)C(=O)O` [listing 1 of 2 here], the results for the Ki in assay [1], in assay [2] and in assay [3] were 1 µM, 0.0064 µM and 9.1 µM, respectively.
In the same order, the values of `CC(C)C[C@H](NC(=O)[C@@H](S)[C@H](N)Cc1ccccc1)C(=O)O` [listing 2 of 2 here] are 0.55 µM, 0.0046 µM and 4.4 µM.
In the same order, the values of `CC(C)CCNC(=O)[C@@H](O)[C@H](N)Cc1ccccc1` are 0.51 µM, 39 µM and 20 µM.
As to `CC(C)CC/N=C(\S)[C@@H](O)[C@H](N)Cc1ccccc1`, the Ki in assay [1] is 4.4 µM; in assay [2], over 1000 µM; in assay [3], 703 µM.
Taken in the same sequence, the figures for `COC(=O)C(S)[C@H](N)Cc1ccccc1` (some centres undefined) were 300 µM, 159 µM and 307 µM.
Taken in the same sequence, the figures for `NCCCC[C@@H](N)CS` were over 1000 µM, 0.00091 µM and 0.11 µM.
Regarding `CC(C)C[C@H](N)C(C)O` (some centres undefined), the Ki is 507 µM in assay [1], over 200 µM in assay [2] and 355 µM in assay [3].
As for `COC(=O)C(O)[C@H](N)Cc1ccccc1` (some centres undefined), the values for the Ki in assay [1], in assay [2] and in assay [3] were 33 µM, over 1000 µM and 1000 µM, respectively.
On to `CC(C)C[C@H](/N=C(\S)[C@@H](O)[C@H](N)Cc1ccccc1)C(=O)O`, for which the figures for the Ki in assay [1], in assay [2] and in assay [3] were 0.33 µM, 2.4 µM and 40.3 µM, respectively.
In assay [2], `NCCCC[C@@H](N)CO` gave a Ki of 100 µM.
Turning to `CC(C)CCNC(=O)[C@H](S)[C@@H](N)Cc1ccccc1`, the values for the Ki in assay [1], in assay [2] and in assay [3] were 26 µM, 35.7 µM and 32 µM, respectively.
Taken in the same sequence, the figures for `CC(C)CCNC(=O)[C@@H](S)[C@H](N)Cc1ccccc1` were 16.7 µM, 4 µM and 4.9 µM.
For the molecule `CC(C)C[C@@H](N)CS`, the inhibition constant (Ki) stood at 450 µM in assay [1], 0.13 µM in assay [2] and 0.02 µM in assay [3].
On to `CC(C)C[C@H](N)C(C)S` (some centres undefined), for which the Ki is over 500 µM in assay [1], 7 µM in assay [2] and 6 µM in assay [3].
In the same order, the values of `CC(C)C[C@@H](N)CO` are over 1000 µM, over 1000 µM and over 1000 µM.
In assay [2], `CC(C)C[C@H](NC(=O)[C@@H](O)[C@H](N)Cc1ccccc1)C(=O)O` [UBENIMEX] registered a Ki of 0.06 µM.
